# Calls of active or inactive are those of the source. The rule behind the calls is not given here.
# Tests used:
# Rangifer tarandus [1] = experiment: (§1) Binding affinity to reindeer beta-lactoglobulin by fluorescence spectroscopy
# [2] = Solubility assessed as lowest drug level in which detectable aggregates formed by dynamic light scattering method; assay type: physicochemical
# Method in brief: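 Retinoid dilutions in PBS measured by dynamic light scattering. The critical concentration is the lowest level giving DLS-detectable aggregates. Concentrations ran up to 200 μM.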
# [3] = biological target: T1, Beta-lactoglobulin (Bos taurus) (UniProt P02754); experiment: (§2) Binding affinity to bovine beta-lactoglobulins by fluorescence spectroscopy
# T1 sequence (whole entry): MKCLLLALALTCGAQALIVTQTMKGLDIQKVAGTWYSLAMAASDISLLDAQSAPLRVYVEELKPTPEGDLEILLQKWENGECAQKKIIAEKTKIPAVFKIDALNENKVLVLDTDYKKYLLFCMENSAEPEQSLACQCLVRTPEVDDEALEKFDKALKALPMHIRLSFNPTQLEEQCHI
# [4] = biological target: T1, Beta-lactoglobulin (Bos taurus); experiment: Binding affinity to bovine beta-lactoglobulins at 100 uM by ultrafiltration/HPLC method
# Method in brief: (§3)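 Ultrafiltration sampling with HPLC analysis. Ligand at 100 μM was allowed to interact with βLG at 50 μM, and the fraction of ligand found in the retentate was quantified as a percentage.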
# [5] = Solubility in PBS assessed as aggregate diameter size at 200 uM by dynamic light scattering method
# [6] = Solubility assessed as aggregate formation at >= pH 5 by dynamic light scattering method; assay type: physicochemical; details: buffer
# Method in brief: (§4)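 Retinoids diluted in acid buffer spanning pH 2.0 to 7.0 and examined by dynamic light scattering for aggregate signal.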
# [7] = biological target: T1, Beta-lactoglobulin (Bos taurus); experiment: Binding affinity to bovine beta-lactoglobulins assessed as aggregate diameter size formed at 200 uM by dynamic light scattering method
# Method in brief: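 Retinoid at 200 μM diluted in PBS and measured by dynamic light scattering as mean intensity and particle diameter (kCps/nm). Bovine βLG was then added to the cuvette at 50 μM, and a second run followed a 30 min stabilization phase.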
# Rangifer tarandus [8] = experiment: Binding affinity to reindeer beta-lactoglobulin at 100 uM by ultrafiltration/HPLC method; method in brief: as §3
# [9] = as §1; set-up: species or system Rangifer tarandus
# [10] = Solubility assessed as aggregate formation at <= pH 4 by dynamic light scattering method; assay type: physicochemical; details: buffer; method in brief: as §4
# Beta-lactoglobulin = biological target: T2, Beta-lactoglobulin (Bos taurus, UniProt P02754); experiment: as §2
# T2 sequence (P02754 whole entry): T1 sequence (whole entry)
SMILES,Activity (Rangifer tarandus [1]),solubility [2],Activity [3],Activity [4],Activity [5],solubility [6],Activity [7],Activity (Rangifer tarandus [8]),Kd [9],solubility [10],Kd (Beta-lactoglobulin)
COC(=O)/C=C/c1ccc(/C=C/C2=C(C)CCCC2(C)C)cc1,–,–,Active,7%,791.6 nm,Insoluble,276 nm,11%,–,–,–
C/C(=C\c1ccc(C(=O)O)cc1)c1ccc2c(c1)C(C)(C)CCC2(C)C,Active,50 µM,Active,Active,848.5 nm,Insoluble,243 nm,Active,–,–,–
CC1=C(/C=C/c2ccc(/C=C/C(=O)O)cc2)C(C)(C)CCC1,–,100 µM,–,29.1%,668.7 nm,–,188 nm,18.8%,107 nM,Insoluble,153 nM

# Second part, the compound after the results:
Activity (Rangifer tarandus [1]),solubility [2],Activity [3],Activity [4],Activity [5],solubility [6],Activity [7],Activity (Rangifer tarandus [8]),Kd [9],solubility [10],Kd (Beta-lactoglobulin),SMILES
Active,100 µM,Active,Active,818.1 nm,Insoluble,424 nm,Active,–,–,–,CC1=C(/C=C/C(C)=C/C=C/C(C)=C/C(=O)Nc2ccc(O)cc2)C(C)(C)CCC1 [FENRETINIDE]
–,–,–,7.9%,972.2 nm,–,129 nm,7.6%,200 nM,Insoluble,–,CC1=C(/C=C/C(C)=C/C=C/C(C)=C/CO)C(C)(C)CCC1 [RETINOL]
